The results in this text go back to ChEMBL document CHEMBL4130487, “A pentanoic acid derivative targeting matrix metalloproteinase-2 (MMP-2) induces apoptosis in a chronic myeloid leukemia cell line” (Eur J Med Chem, 2017).

The term IC50 denotes the concentration needed to halve the response being measured. The term inhibition denotes the relative decrease from the control value, in per cent.

Test [1] has as its system K562. As to the kind of experiment: Cell cycle arrest in human K562 cells assessed as accumulation at G1-phase at 10 uM after 48 hrs by propidium iodide staining based flow cytometry (reference value: 27.5%). The format is functional. On the technique in general: In flow cytometry, cells or beads pass a laser one at a time.
Test [2] concerns K562. Description: Downregulation of MMP2 protein expression in human K562 cells assessed as MMP2 positive population at 5 uM after 48 hrs by FITC staining based flow cytometry (reference value: 98.4%).
In a further test the test system is MDA-MB-231. As to the kind of experiment: Cytotoxicity against human MDA-MB-231 cells assessed as reduction in cell viability after 48 hrs by MTT assay. As to conditions: MDA-MB-231, 48 h. The format is functional, cell-based. A digest of the protocol:
(§1)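 A549, MDA-MB-231, K562, U937 and PBMC (PBMC from healthy donors) seeded at 1×10^3 cells/well and left 24 h, then exposed to compounds for 48 h at 37 °C, 5% CO2. Adherent lines were grown in DMEM, the others in RPMI-1640 with 10% heat-inactivated FBS. MTT read-out; viability expressed as % of untreated control. IC50 taken as the concentration giving 50% viability loss.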
On the technique in general: Tetrazolium dyes change colour on reduction, which living cells bring about.

The target of test [3] is MMP-2/MMP-9 (Homo sapiens) (UniProt P08253+P14780). As to the kind of experiment: Selectivity ratio of IC50 for recombinant human MMP9 (Phe107 to Pro449 residues) expressed in Escherichia coli to IC50 for recombinant human MMP2 (Tyr110 to Asp452 residues).
Test [4] deals with K562. As to the kind of experiment: Induction of apoptosis in human K562 cells assessed as increase in late apoptotic cells at 2.5 to 10 uM after 48 hrs by Annexin V-FITC/propidium iodide staining based flow cytometry relative to control. Format: functional.
The test system of test [5] is K562. Description: Cell cycle arrest in human K562 cells assessed as accumulation at sub-G1 phase at 2.5 uM after 24 hrs by propidium iodide staining based flow cytometry (reference value: 1%).
The target of test [6] is Matrix metalloproteinase-9 (Homo sapiens, UniProt P14780). As to the kind of experiment: Inhibition of recombinant human MMP9 (Phe107 to Pro449 residues) expressed in Escherichia coli using Ac-Pro-Leu-Gly-S-Leu-Leu-Gly-OEt as substrate after 1 hr measured at 1 min time interval for 30 mins by microplate photometric method. The gist of the method: (§2)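 Commercial MMP kits; compound preincubated with enzyme before chromogenic substrate was added. Reactions at 37 °C for 1 h, with at least six inhibitor concentrations in triplicate. Absorbance at 410 nm read every 1 min for 30 min. NNGH used as reference inhibitor. IC50 taken from semi-logarithmic dose-response plots.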
Chain of Matrix metalloproteinase-9 (P14780 whole entry): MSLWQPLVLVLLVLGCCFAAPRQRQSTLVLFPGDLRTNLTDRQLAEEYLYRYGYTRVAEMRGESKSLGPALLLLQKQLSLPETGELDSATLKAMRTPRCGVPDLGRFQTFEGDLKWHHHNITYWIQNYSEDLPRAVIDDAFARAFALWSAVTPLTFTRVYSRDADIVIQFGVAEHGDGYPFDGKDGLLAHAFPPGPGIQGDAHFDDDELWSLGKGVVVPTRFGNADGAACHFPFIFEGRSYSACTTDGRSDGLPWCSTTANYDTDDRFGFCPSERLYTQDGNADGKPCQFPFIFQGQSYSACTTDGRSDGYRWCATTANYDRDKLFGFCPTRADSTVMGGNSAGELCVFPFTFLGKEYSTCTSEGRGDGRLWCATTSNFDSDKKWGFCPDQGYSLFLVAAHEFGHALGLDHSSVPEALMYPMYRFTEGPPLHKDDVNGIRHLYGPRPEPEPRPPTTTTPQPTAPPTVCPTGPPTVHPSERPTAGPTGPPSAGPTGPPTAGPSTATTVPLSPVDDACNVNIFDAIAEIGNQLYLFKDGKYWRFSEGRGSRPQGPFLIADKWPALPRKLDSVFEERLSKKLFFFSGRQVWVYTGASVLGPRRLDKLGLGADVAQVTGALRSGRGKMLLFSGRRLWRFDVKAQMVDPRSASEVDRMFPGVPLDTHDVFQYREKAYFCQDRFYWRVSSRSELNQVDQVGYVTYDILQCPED

Test [7] concerns the target 72 kDa type IV collagenase (Homo sapiens, UniProt P08253). As to the kind of experiment: Inhibition of recombinant human MMP2 (Tyr110 to Asp452 residues) using Ac-Pro-Leu-Gly-S-Leu-Leu-Gly-OEt as substrate after 1 hr measured at 1 min time interval for 30 mins by microplate photometric method. A digest of the protocol:
as §2

The subject of test [8] is K562. Description: Cell cycle arrest in human K562 cells assessed as accumulation at G1-phase at 2.5 uM after 24 hrs by propidium iodide staining based flow cytometry (reference value: 27.5%).
Test [9] concerns K562. As to the kind of experiment: Induction of apoptosis in human K562 cells assessed as necrotic cells at 2.5 uM after 48 hrs by Annexin V-FITC/propidium iodide staining based flow cytometry (reference value: 0%). The format is functional.
Test [10] addresses Macrophage metalloelastase (Homo sapiens, UniProt P39900). Description: Inhibition of recombinant human MMP12 (Phe99 to Leu271 residues) expressed in Escherichia coli using Ac-Pro-Leu-Gly-S-Leu-Leu-Gly-OEt as substrate after 1 hr measured at 1 min time interval for 30 mins by microplate photometric method. The gist of the method:
as §2

Test [11] concerns K562. As to the kind of experiment: Induction of apoptosis in human K562 cells assessed as increase in early apoptotic cells at 2.5 to 10 uM after 48 hrs by Annexin V-FITC/propidium iodide staining based flow cytometry relative to control. Format: functional.
In test [12] the test system is K562. As to the kind of experiment: Anti-invasive activity against human K562 cells at 5 uM after 24 hrs by CyQuantGR dye based fluorimetric QCM EC matrix assay relative to control. As to conditions: K562, 24 h. The format is functional. A digest of the protocol:
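K562 cells (1X10^6 cells/ml) starved overnight in FBS-free medium, then placed in inserts in FBS-free medium with 5% BSA, with 5% FBS medium below as chemoattractant. Treated at 2.5, 5 and 10 μM in triplicate for 24 h alongside an untreated control. Invaded cells were detached, stained with CyQuantGR and read by fluorescence (ex 480/em 520 nm). Results given as % of control, mean ± SD.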

Test [13] deals with K562. Description: Induction of apoptosis in human K562 cells assessed as live cells at 5 uM after 48 hrs by Annexin V-FITC/propidium iodide staining based flow cytometry (reference value: 90.1%). The format is functional.
Test [14] deals with K562. As to the kind of experiment: Cytotoxicity against human K562 cells assessed as reduction in cell viability after 48 hrs by MTT assay. Format: functional, cell-based. As to conditions: K562, 48 h. The gist of the method: as §1
In test [15] the test system is K562. As to the kind of experiment: Induction of apoptosis in human K562 cells assessed as early apoptotic cells at 5 uM after 48 hrs by Annexin V-FITC/propidium iodide staining based flow cytometry (reference value: 9.6%). The format is functional.
Test [16] concerns K562. As to the kind of experiment: Downregulation of MMP2 protein expression in human K562 cells assessed as MMP2 positive population at 10 uM after 48 hrs by FITC staining based flow cytometry (reference value: 98.4%).
In test [17] the test system is K562. Description: Induction of apoptosis in human K562 cells assessed as live cells at 10 uM after 48 hrs by Annexin V-FITC/propidium iodide staining based flow cytometry (reference value: 90.1%). The format is functional.
Test [18] has as its system K562. As to the kind of experiment: Cell cycle arrest in human K562 cells assessed as accumulation at G2/M-phase at 5 uM after 48 hrs by propidium iodide staining based flow cytometry (reference value: 35.3%). Format: functional.
Test [19] deals with K562. As to the kind of experiment: Induction of apoptosis in human K562 cells assessed as early apoptotic cells at 10 uM after 48 hrs by Annexin V-FITC/propidium iodide staining based flow cytometry (reference value: 9.6%). Format: functional.

Chain of Macrophage metalloelastase (P39900 whole entry): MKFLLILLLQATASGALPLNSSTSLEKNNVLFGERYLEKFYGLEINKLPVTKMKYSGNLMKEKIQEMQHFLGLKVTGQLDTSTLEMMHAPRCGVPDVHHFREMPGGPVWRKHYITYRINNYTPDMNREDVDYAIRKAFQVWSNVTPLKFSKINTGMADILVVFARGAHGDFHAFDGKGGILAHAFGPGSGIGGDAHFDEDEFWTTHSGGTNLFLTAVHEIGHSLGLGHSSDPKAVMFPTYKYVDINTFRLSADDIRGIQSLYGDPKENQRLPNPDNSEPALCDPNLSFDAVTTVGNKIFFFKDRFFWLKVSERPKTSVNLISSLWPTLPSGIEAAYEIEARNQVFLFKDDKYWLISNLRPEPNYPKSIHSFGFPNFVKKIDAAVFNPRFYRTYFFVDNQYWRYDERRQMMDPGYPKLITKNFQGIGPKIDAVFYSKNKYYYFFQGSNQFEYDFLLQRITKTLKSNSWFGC
Chain of 72 kDa type IV collagenase (P08253 whole entry): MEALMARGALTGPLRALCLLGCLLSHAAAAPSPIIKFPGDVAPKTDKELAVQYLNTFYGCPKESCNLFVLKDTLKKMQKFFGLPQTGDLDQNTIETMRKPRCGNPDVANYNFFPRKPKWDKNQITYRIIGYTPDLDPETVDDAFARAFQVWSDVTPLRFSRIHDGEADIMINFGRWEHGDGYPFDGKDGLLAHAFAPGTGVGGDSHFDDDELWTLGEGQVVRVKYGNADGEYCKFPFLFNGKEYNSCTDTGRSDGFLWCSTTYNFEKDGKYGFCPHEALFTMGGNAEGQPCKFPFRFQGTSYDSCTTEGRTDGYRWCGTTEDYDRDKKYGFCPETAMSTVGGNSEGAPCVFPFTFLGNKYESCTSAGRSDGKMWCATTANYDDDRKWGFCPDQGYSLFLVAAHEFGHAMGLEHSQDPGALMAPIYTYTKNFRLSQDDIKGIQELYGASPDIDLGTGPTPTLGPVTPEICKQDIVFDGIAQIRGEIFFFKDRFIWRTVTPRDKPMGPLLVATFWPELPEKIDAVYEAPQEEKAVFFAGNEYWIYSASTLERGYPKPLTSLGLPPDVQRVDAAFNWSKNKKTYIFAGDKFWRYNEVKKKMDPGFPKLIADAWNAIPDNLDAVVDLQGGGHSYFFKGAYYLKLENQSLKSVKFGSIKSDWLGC

Regarding `CCCCCNC(=O)CC[C@H](NS(=O)(=O)c1ccc([N+](=O)[O-])cc1)C(=O)O`, the Activity in the test with K562 [1] was 39.8%; in the test on K562 [2] it was 18.9%; in the test on K562 [5] it was 1.4%; in the test with K562 [8], 30.7%; in the test with K562 [9], 0.5%; in the test on K562 [13] it was 76%. In addition, the Activity in the test with K562 [15] was 15.4%; with K562 [16] it was 15.6%; in the test on K562 [17], 74%; in the test on K562 [18], 32.2%; with K562 [19] it was 15.4%. For the same compound, the IC50 stood at 162 µM in the test on MDA-MB-231; 6.8 µM in test [6]; 4.8 µM in test [7]; 493 µM in test [10]; 17.9 µM in the test on K562 [14]. For the same compound, the Ratio IC50 in [3] is 1.42. Further, the “fold change (FC)” value in the test with K562 [4] and in the test on K562 [11] was “<=300” each time. Further, in the test with K562 [12], the inhibition at 5 µM stood at 14.2%.
